Bioassay records (PubChem BioAssay)
M1 antag: human M1 muscarinic receptor antagonists, primary screen, CHO-K1 cells, Fluo-8 calcium fluorescence, 1536-well | inhibition, % at 3 µM | Muscarinic acetylcholine receptor M1 (Homo sapiens), P11229 | CHO-K1 hM1, ACh EC80 antagonist | 360,000 tested, 1.3% active | AID 588852, 2011;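 active = percent inhibition above its own plate's cutoff, namely the mean of that plate's compound wells plus 3 SD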;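 note: peak over basal fluorescence ratio during 140 s after agonist addition; 0% = ACh EC80 plus DMSO and 100% = DMSO alone without agonist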
Target sequence (P11229 whole entry, looked up): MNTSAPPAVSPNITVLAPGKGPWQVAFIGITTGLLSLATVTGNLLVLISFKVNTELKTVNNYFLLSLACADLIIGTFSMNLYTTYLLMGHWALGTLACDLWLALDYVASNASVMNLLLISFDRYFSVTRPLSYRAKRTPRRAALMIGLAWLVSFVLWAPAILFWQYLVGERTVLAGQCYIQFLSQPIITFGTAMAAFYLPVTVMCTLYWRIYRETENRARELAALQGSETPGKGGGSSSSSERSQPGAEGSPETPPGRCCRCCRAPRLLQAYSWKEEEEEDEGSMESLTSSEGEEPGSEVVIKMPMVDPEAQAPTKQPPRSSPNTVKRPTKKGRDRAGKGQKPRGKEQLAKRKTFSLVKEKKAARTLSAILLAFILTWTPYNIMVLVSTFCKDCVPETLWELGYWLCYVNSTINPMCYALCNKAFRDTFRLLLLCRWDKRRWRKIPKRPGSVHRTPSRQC
M1 ag: human M1 muscarinic receptor agonists, primary screen, Fluo-8 calcium fluorescence, CHO-K1 cells, HTS; Muscarinic acetylcholine receptor M1 (Homo sapiens), P11229; CHO-K1 hM1, agonist mode; 0% DMSO, 100% acetylcholine EC100; activation, % at 3 µM; 360,000 tested, 0.33% active;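 active = activation above the run's mean compound activation plus 3 SD, cut at about 16% in these data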;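 note: peak over basal fluorescence ratio within a 140 s kinetic read after compound addition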
M5 antag: human M5 muscarinic receptor antagonists, primary screen, CHO cells, Fluo-8 calcium fluorescence; Muscarinic acetylcholine receptor M5 (Homo sapiens), P08912; CHO-hM5 cells, ACh EC80; inhibition, % at 3 µM; 360,000 tested, 0.59% active; AID 624040, 2012;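 active = inhibition above a per-plate cutoff, the mean of that plate's test compounds plus 3 SD, cut at about 27% in these data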;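 note: 0% = acetylcholine EC80 with DMSO and 100% = DMSO without agonist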
M5 PAM: human M5 muscarinic receptor positive allosteric modulators, primary screen, CHO-K1 cells, Fluo-8 calcium fluorescence. CHO-K1 hM5, ACh EC20 PAM; 0% = ACh EC20, 100% = ACh EC100. activation, % at 3 µM. 360,000 tested, 0.3% active. AID 624038, 2012;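 active = activation above the run cutoff, the mean activation of all test compounds plus 3 SD, cut at about 18% in these data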
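Measured by: Fluo-8 calcium fluorescence; material: human M5 receptor in CHO-K1 cells; schedule: Post-acetylcholine fluorescence recording 140 s; benchmarks: low control EC20 acetylcholine (0%), high control EC100 acetylcholine (100%); read-out: Max/basal fluorescence ratio as % of EC20–EC100 ACh window; compound: single dose, 3 µM nominal final test concentration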
M1 PAM: human M1 muscarinic receptor positive allosteric modulators, primary screen, CHO-K1 cells, Fluo-8 calcium fluorescence, 1536-well | Muscarinic acetylcholine receptor M1 (Homo sapiens), P11229 | CHO-K1 hM1, ACh EC20; 0% = ACh EC20, 100% = maximal ACh | activation, % at 3 µM | 360,000 tested, 0.088% active | AID 588819, 2011; in the data active = activation above about 19%, passing the limit was not always enough
CHRM5 agonist: human M5 muscarinic receptor agonists, primary screen, CHO-K1 cells, Fluo-8 calcium fluorescence; 360,000 tested, 0.19% active; CHO-K1 hM5 cells; 0% DMSO wells, 100% maximal acetylcholine response; Muscarinic acetylcholine receptor M5 (Homo sapiens), P08912; activation, % at 3 µM;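 active = activation above the run's mean over test compounds plus 3 SD, cut at about 23% in these data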;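 note: signal is peak over basal fluorescence ratio across the kinetic read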
Active calls of the source: *; . = no result shown. Only some compounds are listed: those with a hit (about 2% of all), similar ones and a draw of the others.

SMILES | M1 antag | M1 ag | M5 antag | M5 PAM | M1 PAM | CHRM5 agonist
N#C/C(=N\Nc1ccc([N+](=O)[O-])cc1)C(N)=S | -2 | 6 | 30* | -20 | 2 | 7
O=C(C1CCN(S(=O)(=O)c2cccc3cccnc23)CC1)N1CCn2c1nc1ccccc12 | 11 | 43* | 2 | -8 | -1 | 3
CN(CCN1CCOCC1)C(=O)C1CCC(=O)N(Cc2ccc(Cl)cc2)C1 (centres undefined) | -13 | -5 | 6 | 2 | 9 | 0
CC1(C(=O)Nc2cccc3cccnc23)CCN1C(=O)CC1CC1 (centres undefined) | -12 | -3 | 8 | -6 | 5 | 1
CN1C(=CC=C2C=C(I)C(=O)C(I)=C2)C(C)(C)c2ccccc21 | -2 | 9 | 4 | 2 | -1 | 11
CCOc1cc(-c2nc3ccccn3c2NCC2CCCO2)ccc1O (centres undefined) | 24* | 2 | 24 | -17 | -13 | 5
O=Cc1cc(Cl)ccc1OCCN1CCC(Cc2ccccc2)CC1 | 55* | -7 | 7 | -12 | -25 | -20
O=C(/C=C/c1cccc(Cl)c1)OCC(=O)c1ccc[nH]1 | 1 | -3 | 7 | -5 | 0 | 2
Clc1ccccc1OCCN1CCC(Cc2ccccc2)CC1 | 30* | -3 | 9 | -11 | -14 | -14
O=C(Nc1ccc2ccccc2c1)C(c1ccccc1)n1c(=O)c(-c2cc3ccccc3[nH]2)nc2ccccc21 (centres undefined) | . | . | 9 | -2 | . | 1
Cc1c(C(=O)OC(C)CCN(C)C)oc2ccccc12 (centres undefined) | 98* | -5 | 7 | -13 | -22 | -5
COc1ccc([C@H]2CC(=O)C=C(c3ccc(F)cc3OCc3ccccc3)C2)cc1OC | 50* | -1 | 19 | -24 | -15 | 2
COc1cc(NCc2ccccc2)c2ncn(Cc3ccccc3)c2c1 | -8 | 13 | -24 | 22* | 18 | 10
CCc1cccc2c1Sc1ccccc1CC2N1CCNCC1 (centres undefined) | 31 | -7 | 4 | -15 | -18 | -18
CC(C)CCNC(=O)Cn1c(=O)oc2cc(S(=O)(=O)N3CCc4ccccc43)ccc21 | 31* | -12 | 9 | -9 | -23 | -3
O=C(c1cc2cc(F)ccc2[nH]1)N(Cc1cccnc1)CC1CCCN(C2CCCCC2)C1 (centres undefined) | 35* | -6 | 1 | -2 | -21 | -8
CC1(c2nnnn2Cc2ccccc2)CCC(=O)N1Cc1ccco1 (centres undefined) | . | . | 4 | 2 | . | 0
CCOC(=O)[C@]12CCCC=C1N(Cc1ccc(Cl)cc1Cl)C(=O)[C@H](CC(=O)NCc1ccc(OC)c(OC)c1)C2 | . | . | 6 | -7 | . | -3
CC1(c2ccc(OC(F)F)cc2)NC(=O)N(CC(=O)Nc2ccc3c(c2)OCO3)C1=O (centres undefined) | 17 | 39* | 17 | 1 | -5 | 41*
O=Nc1c(O)n(Cc2ccc(Cl)c(Cl)c2)c2ccccc12 | -23 | 19* | -3 | 13 | 25* | 6
CC1CCC(NC(=O)C(NS(=O)(=O)c2ccc(Br)cc2)C(C)C)CC1 (centres undefined) | -3 | 0 | -5 | -3 | 2 | 5
O=S(=O)(CCNCc1ccco1)NC1CCCCC1 | -15 | -5 | -6 | 5 | 9 | 0
